Only some compounds are listed: those with a hit (about 1.4% of all), similar ones and a draw of the others.
Tn6 DDE FP: disrupts Tn6 cyclic peptide binding to fibrin D-Dimer-E complex; P02675; Fibrin DD(E) TRITC-Tn6 fluorescence polarization displacement; inhibition, % at 8.3 µM; 0.21% of 370,000 active; AID 720509;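 active = inhibition above a per-campaign cutoff: mean of compounds within control limits plus 3 SD, cut at about 15% in these data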;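 note: 0% = median of all compound wells on the plate and 100% = blocking peptide control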
Target sequence (P02675 whole entry, looked up): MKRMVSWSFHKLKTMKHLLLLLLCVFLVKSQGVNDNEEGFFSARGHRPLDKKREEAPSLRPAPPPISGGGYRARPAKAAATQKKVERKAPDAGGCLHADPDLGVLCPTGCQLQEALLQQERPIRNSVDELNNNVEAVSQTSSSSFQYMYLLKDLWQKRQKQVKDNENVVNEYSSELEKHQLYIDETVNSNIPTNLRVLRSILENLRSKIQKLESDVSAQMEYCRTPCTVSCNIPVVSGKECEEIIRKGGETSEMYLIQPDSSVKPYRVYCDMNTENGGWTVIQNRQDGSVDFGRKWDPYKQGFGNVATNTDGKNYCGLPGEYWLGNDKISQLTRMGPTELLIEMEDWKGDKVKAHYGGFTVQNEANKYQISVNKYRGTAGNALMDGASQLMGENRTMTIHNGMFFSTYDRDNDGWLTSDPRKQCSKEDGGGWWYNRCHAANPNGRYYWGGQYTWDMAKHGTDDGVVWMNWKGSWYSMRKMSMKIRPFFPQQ
PLCg1 inh: blocks human PLC-gamma1 enzyme activity; inhibition, % at 12.2 µM; purified PLC-gamma1, fluorogenic substrate, fluorescence; 0.84% of 370,000 active; AID 720700; P19174; in the data active = inhibition above about 9.5%
DNA FID counter: counter-screen for HCV NS3 helicase inhibitors: DNA intercalator displacement; 0.17% of 290,000 active; inhibition, % at 7.9 µM; DNA fluorescent intercalator displacement, fluorescence; in the data active = inhibition above about 37%;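 note: 0% = vehicle and 100% = reference compound; higher means more ethidium bromide displaced from hairpin DNA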
Tn7 DDE FP: inhibitors of Tn7 peptide binding to human fibrin DD(E) | 0.13% of 370,000 active | inhibition, % at 8.3 µM | P02675 | AID 720508 | FP displacement of FITC-Tn7 peptide from fibrin DD(E); 0% = median of compound wells per plate;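 active = inhibition above the mean of compounds falling within the control limits plus 3 SD of them, cut at about 14% in these data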;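 note: 0% = plate median of compound wells and 100% = 10 µM Aha-Tn7 peptide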
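Measure: % inhibition scaled between sample-field median and high-control FP; Test system: human fibrin DD(E); Quantity: 2 µM final DD(E) protein; Doses: one dose, 8.3 µM nominal; Schedule: compound with protein 10 min, then 3 h after probe, room temperature; Detection: fluorescence polarization; Medium: Tris buffer with calcium and detergent, pH 7.8.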
PLCb3 inh: blocks human PLC-beta3 enzyme activity; Purified PLC-beta3, fluorogenic substrate, fluorescence; inhibition, % at 12.2 µM; 0.18% of 370,000 active; Q01970; AID 720704; in the data active = inhibition above about 11%;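 note: 0% = median of compound wells on plate and 100% = full blocker control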
Numbers without * were called inactive; i = inactive; nt = no result shown.

SMILES	Tn6 DDE FP	PLCg1 inh	DNA FID counter	Tn7 DDE FP	PLCb3 inh
O=C(NCc1ccccn1)c1cc(-c2ccc(Cl)cc2)oc1C(F)(F)F	-4	0	-22	10	-7
COc1ccc(-c2cc(C(=O)NCCCN3CCOCC3)c3cc(C(C)C)ccc3n2)cc1	0	i	37*	5	i
CCCCn1c(N)c(Sc2ccccc2[N+](=O)[O-])c(=O)[nH]c1=O	2	4	-9	9	-2
CCN(CC)CCn1nc2c3c(cccc3c1=O)-c1ccccc1-2	4	-161	40*	-8	-172
C=CCN(C(=O)c1csnn1)C(C(=O)NCc1ccccc1)c1c(F)cccc1Cl (configuration not stated)	12	-2	-29	8	-3
Cc1ccc(CN2C(=O)[C@@H]3Cc4c([nH]c5ccccc45)C(C)(C)N3C2=O)cc1	-7	-2	nt	5	-2
COc1ccc(OC)c(Nc2cc(C(=O)NCCCN3CCOCC3)c3ccccc3n2)c1	-1	-4	41*	-3	-5
O=C(CN1C(=O)COc2ccccc21)NCCCN1CCN(c2ccccc2F)CC1	-4	1	37*	-7	-5
C#CCOCCOCCOCCNc1nc(N2CCN(C(=O)[C@H]([C@@H](C)CC)n3cc([C@@H](N)Cc4ccc(O)cc4)nn3)CC2)nc(N2CCN(C(=O)[C@H](CCCCN)n3cc([C@@H](N)CC(C)C)nn3)CC2)n1	nt	nt	45*	nt	nt
COc1ccc(NC(=O)c2c(C)nn(-c3ccccc3)c2Cl)cc1	0	-2	-20	7	-6
COc1ccccc1C(=O)NC(=O)COC(=O)c1ccc([N+](=O)[O-])cc1	-1	3	nt	3	-5
O=C(C[n+]1cc(-c2ccccc2)n2c1CCC2)Nc1nc(-c2ccccc2)cs1	7	4	38*	-5	6
CCCCc1n[nH]c2c1/C(=N/O)CC(C)(C)C2	2	1	-2	-5	1
COc1cc(C(O)c2nc3ccccc3n2C(C)C)cc(OC)c1OC (configuration not stated)	1	-3	53*	-2	0
COc1ccc(CCNC(=O)c2cc(-c3ccco3)on2)cc1OC	1	3	-18	3	-6
CCCN1CCN(CCCNC(=S)Nc2ccc3nc(N4CCN(CC)CC4)cc(C)c3c2)CC1	-4	-17	37*	-5	-29
COc1cccc(C(O)c2nc(-c3ccccc3C)cs2)c1 (configuration not stated)	1	4	nt	-5	9
COCCn1c(SCC(=O)NC2CCCCC2C)nc2ccccc2c1=O (configuration not stated)	-6	1	-15	-1	-7
CCN(CC)CC(=O)Nc1cc(N(C)C)nc2ccccc12	0	-16	49*	9	-19
COC(=O)c1ccc(CSc2nnc(N)s2)cc1	9	0	2	-2	-1
Cc1ccc(S(=O)(=O)N(Cc2n[nH]c(=S)n2-c2ccccc2)c2cccc(Cl)c2)cc1	2	1	-14	-7	2
O=C(CN1C(=O)S/C(=C\c2ccccc2)C1=O)Nc1cc([N+](=O)[O-])ccc1O	-2	1	43*	-2	0
CN(C)CCCNc1cc(C(C)(C)C)nc2c(-c3ccccc3)cnn12	2	-163	48*	-1	-199
O=C(Nc1cccc2[nH]ncc12)NS(=O)(=O)c1ccccc1	60*	-17	-14	3	-24
COc1ccc(OCC(=O)N2CCc3ccccc3C2)cc1	-3	3	-6	1	-3
SMILES	Tn6 DDE FP	PLCg1 inh	DNA FID counter	Tn7 DDE FP	PLCb3 inh
O=C(O)c1cc(S(=O)(=O)Nc2ccc3oc(=O)sc3c2)ccc1O	-1	0	-24	-7	-3
O=C(C[C@H]1CC[C@@H]2[C@H](COC[C@@H](O)CN2C(=O)C2CC2)O1)NCc1ccccc1Cl	-3	-1	nt	8	0
O=C(CN1CCC(n2nnc3cc(F)ccc32)CC1)Nc1ccc2c(c1)CCC2	-6	-4	-10	-3	-5
Cc1cc(N2CCCC2)nc2ccc(NC(=S)NCCCN3CCC(C)CC3)cc12	2	-129	47*	5	-139
CC(C(=O)Nc1ccccc1Br)N1c2cccc3cccc(c23)S1(=O)=O (configuration not stated)	0	-67	-22	-5	-114
Cc1[nH]n(-c2ccccc2)c(=O)c1C(c1cccc([N+](=O)[O-])c1)c1c(C)[nH]n(-c2ccccc2)c1=O	-9	13*	-10	-3	7
COc1ccc(N(CC(=O)Nc2cccc(C(=O)O)c2)S(=O)(=O)c2c(C)noc2C)cc1	3	13*	-32	1	8
CCc1ccc2nc(N(CCCN(C)C)C(=O)c3ccc(C(=O)c4ccccc4)cc3)sc2c1	-2	2	38*	7	-6
CC1CCN(CCCNC(=O)CN2C(=O)CSc3ccc(S(=O)(=O)N4CCC(C)CC4)cc32)CC1	-6	3	45*	-2	-11

Screening results as filed in PubChem BioAssay.
